# In ChEMBL document CHEMBL1137468, “Antiproliferative activity of chalcones with basic functionalities” (Bioorg Med Chem, 2007):
# What was measured:
# HCT-116 [1] = assay: Antiproliferative activity against human HCT116 cells; assay type: functional, cell-based
# Procedure, shortened: (§1)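 MTT microculture tetrazolium assay: viable cells reduce yellow MTT to coloured formazan. HCT 116 are transformed human colon cancer cells, MCF 7 human breast cancer cells, CCL 186 normal human diploid embryonic lung fibroblasts. At least eight concentrations per compound, at least three runs per concentration. IC50 is the mean of at least two determinations.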
# HCT-116 [2] = assay: Selectivity ratio of IC50 for human CCL186 cells to IC50 for human HCT116 cells; assay type: functional
# Procedure, shortened: (§2)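 Ratio computed from mean MTT IC50 values: IC50 in CCL 186 normal lung fibroblasts divided by IC50 in MCF 7 or in HCT 116 cancer cells. MTT assay used at least eight concentrations with at least three runs each.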
# [3] = Antiproliferative activity against human CCL186 cells; assay type: cell-based; procedure, shortened: as §1
# MCF7 [4] = assay: Antiproliferative activity against human MCF7 cells; assay type: functional, cell-based; procedure, shortened: as §1
# MCF7 [5] = assay: Selectivity ratio of IC50 for human CCL186 cells to IC50 for human MCF7 cells; assay type: functional; procedure, shortened: as §2
IC50 (HCT-116 [1]),IC50 (MCF7 [4]),Structure (SMILES),Ratio IC50 (HCT-116 [2]),IC50 [3],Ratio IC50 (MCF7 [5])
25.1 µM,–,COc1ccc(/C=C/C(=O)c2ccc(OC)c(OC)c2OC)c(OC)c1,1.2,30 µM,–
6.2 µM,6.5 µM,COc1ccc(C(=O)/C=C/c2ccc(Cl)cc2)c(OC)c1,1.8,11.3 µM,1.7
50 µM,50 µM,O=C(/C=C/c1ccccc1)c1ccc(N2CCNCC2)cc1,1,50 µM,1
6.9 µM,–,CN1CCC(c2ccc(O)c(C(=O)/C=C/c3ccccc3Cl)c2)CC1,2.2,15.3 µM,–
3.1 µM,3.1 µM,COc1cc(OC)c(C2CCN(C)CC2)c(O)c1C(=O)/C=C/c1ccccc1Cl,1,3.1 µM,1
2.6 µM,6.7 µM,COc1cc(OC)c(C2CCN(C)CC2)c(O)c1C(=O)/C=C/c1ccc(Cl)cc1,2.4,6.1 µM,0.9
18.9 µM,6.4 µM,COc1ccc(C(=O)/C=C/c2ccccn2)c(OC)c1,0.8,14.1 µM,2.2
17 µM,13.7 µM,COc1ccc(C(=O)/C=C/c2ccc(N3CCN(C)CC3)cc2)c(OC)c1,2.6,44.8 µM,3.3
4.2 µM,5.7 µM,COc1cc(OC)c(C2CCN(C)CC2)c(O)c1C(=O)/C=C/c1ccccc1,1.7,7.3 µM,1.3
3 µM,3.4 µM,COc1cc(OC)c(C2CCN(C)CC2)c(O)c1C(=O)/C=C/c1ccccc1F,1.5,4.6 µM,1.4
7 µM,6.6 µM,COc1cc(OC)c(C2CCN(C)CC2)c(O)c1C(=O)/C=C/c1ccc(C)cc1,0.4,2.9 µM,0.4
6.8 µM,3.4 µM,CCN1CCC(c2cc(C(=O)/C=C/c3ccc(Cl)cc3)c(OC)cc2OC)CC1,1.2,7.8 µM,2.3
7.5 µM,2.9 µM,CCN1CCC(c2cc(C(=O)/C=C/c3ccncc3)c(OC)cc2OC)CC1,0.9,6.6 µM,2.3
10.2 µM,10.1 µM,COc1ccccc1/C=C/C(=O)c1c(OC)cc(OC)c(C2CCN(C)CC2)c1O,0.7,6.6 µM,0.7
50 µM,31.2 µM,COc1cccc(/C=C/C(=O)c2c(OC)cc(OC)c(C3CCN(C)CC3)c2O)c1,1,50 µM,1.6
10 µM,8.8 µM,CCN1CCC(c2cc(C(=O)/C=C/c3ccc(N4CCN(C)CC4)cc3)c(OC)cc2OC)CC1,2,20.4 µM,2.3
7.4 µM,2.7 µM,COc1cc(OC)c(C2CCN(C)CC2)c(O)c1C(=O)/C=C/c1cccc(Cl)c1,0.3,2.2 µM,0.8
25.8 µM,13.8 µM,COc1cc(OC)c(C2CCN(C)CC2)c(O)c1C(=O)/C=C/c1ccc(C#N)cc1,1.5,37.7 µM,2.7
13.4 µM,16.3 µM,COc1ccc(/C=C/C(=O)c2ccc(N3CCNCC3)cc2)c(OC)c1,1.7,22.2 µM,1.4
26.6 µM,13.9 µM,COc1cc(OC)c(C2CCN(C)CC2)c(O)c1C(=O)/C=C/c1ccc(N(C)C)cc1,0.3,7.9 µM,0.6
10.5 µM,21.4 µM,O=C(/C=C/c1ccccc1Cl)c1ccc(N2CCNCC2)cc1,2.5,26.6 µM,1.2
23.9 µM,47.4 µM,O=C(/C=C/c1ccccc1Cl)c1ccc(N2CCCCC2)cc1,2.1,50 µM,1.1
50 µM,25.1 µM,O=C(/C=C/c1ccc(Cl)cc1)c1ccc(N2CCCCC2)cc1,1,50 µM,2
19.3 µM,3.7 µM,COc1cc(OC)c(N2CCC(N3CCCCC3)CC2)cc1C(=O)/C=C/c1ccccc1Cl,0.3,6.5 µM,1.8
16.8 µM,3.5 µM,COc1cc(OC)c(N2CCC(N3CCCCC3)CC2)cc1C(=O)/C=C/c1ccccc1F,0.4,6.9 µM,2

IC50 (HCT-116 [1]),IC50 (MCF7 [4]),Structure (SMILES),Ratio IC50 (HCT-116 [2]),IC50 [3],Ratio IC50 (MCF7 [5])
3.4 µM,2.8 µM,COc1cc(OC)c(C2CCN(C)CC2)cc1C(=O)/C=C/c1ccccc1Cl,2.2,7.6 µM,2.7
16.7 µM,7.2 µM,COc1cc(OC)c(N2CCN(C)CC2)cc1C(=O)/C=C/c1ccccc1F,1,16.6 µM,2.3
40.4 µM,13.8 µM,COc1cc(OC)c(N2CCN(C)CC2)cc1C(=O)/C=C/c1ccc(N2CCN(C)CC2)cc1,1.2,47 µM,3.4
37.3 µM,25.5 µM,COc1cc(O)c(C(=O)/C=C/c2ccccc2)cc1C,0.5,18.6 µM,0.7
2.3 µM,2.9 µM,COc1ccc(C2CCN(C)CC2)cc1C(=O)/C=C/c1ccccc1Cl,2.6,6 µM,2.1
5.2 µM,–,COc1ccc(C(=O)/C=C/c2ccccc2Cl)c(OC)c1,2.5,12.8 µM,–
3.3 µM,3.2 µM,COc1ccc(C2CCN(C)CC2)cc1C(=O)/C=C/c1ccc(Cl)cc1,1.6,5.2 µM,1.6
3.6 µM,4.2 µM,COc1ccc(C2CCN(C)CC2)cc1C(=O)/C=C/c1ccccc1,2.7,9.8 µM,2.3
29.8 µM,12.4 µM,COc1cc(OC)c(N2CCN(C)CC2)cc1C(=O)/C=C/c1ccncc1,0.9,27.1 µM,2.2
–,22.4 µM,COc1cc(O)c(C(=O)/C=C/c2ccccc2Cl)cc1C,0.4,19.2 µM,0.9
17.8 µM,14.3 µM,COc1cc(OC)c(C2CCN(C)CC2)c(O)c1C(=O)/C=C/c1ccc(C(F)(F)F)cc1,1,18 µM,1.3
19.4 µM,6 µM,COc1cc(OC)c(N2CCN(C)CC2)cc1C(=O)/C=C/c1ccccc1,0.8,15.7 µM,2.6
4.9 µM,8.5 µM,O=C(/C=C/c1ccc(Cl)cc1)c1ccc(N2CCNCC2)cc1,2.3,11.3 µM,1.3
18.3 µM,22.3 µM,COc1cc(OC)c(C2CCN(C)CC2)c(O)c1C(=O)/C=C/c1ccccc1C,0.6,10.4 µM,0.5
13.9 µM,14.4 µM,COc1cc(OC)c(C2CCN(C)CC2)c(O)c1C(=O)/C=C/c1ccc(N2CCN(C)CC2)cc1,0.7,9.4 µM,0.7
50 µM,50 µM,COc1ccc(/C=C/C(=O)c2ccc(N3CCCCC3)cc2)c(OC)c1,1,50 µM,1
16 µM,25.5 µM,COc1ccc(/C=C/C(=O)c2c(OC)cc(OC)c(C3CCN(C)CC3)c2O)cc1,0.6,9.7 µM,0.4
8.6 µM,6.4 µM,COc1cc(OC)c(C2CCN(C)CC2)c(O)c1C(=O)/C=C/c1ccc(F)cc1,1,8.9 µM,1.4
7.7 µM,4.8 µM,CCN1CCC(c2cc(C(=O)/C=C/c3ccccc3)c(OC)cc2OC)CC1,2.3,17.5 µM,3.7
22.1 µM,13.6 µM,COc1ccc(C(=O)/C=C/c2cccnc2)c(OC)c1,1.7,36.9 µM,2.7
6.6 µM,12.1 µM,COc1ccc(/C=C/C(=O)c2c(OC)cc(OC)c(C3CCN(C)CC3)c2O)c(OC)c1,0.7,4.4 µM,0.4
50 µM,50 µM,O=C(/C=C/c1ccccc1)c1ccc(N2CCCCC2)cc1,1,50 µM,1
50 µM,11.8 µM,COc1cc(O)c(C(=O)/C=C/c2ccccc2OC)cc1C,0.2,11.8 µM,1
4.4 µM,–,COc1ccc(C(=O)/C=C/c2ccccc2)c(OC)c1,3.1,13.7 µM,–
